Inconclusive results are not listed.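 How the source made its calls, unless noted: active means cell viability at or below a set limit in both duplicate runs, the limit being the all-compound median minus 4 SD (cut at about 23% in these data, passing the limit was not always enough); inconclusive means no clear call, values can overlap the other calls; inactive means the rest.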
Columns and labels:
[1] = S. cerevisiae growth inhibition in permissive medium (OD615), pilot counter-assay for S. cerevisiae lifespan shortening project, permissive growth control (AID 705;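 active means growth inhibition above 25% in both replicates, a cutoff set 3 SD above the mean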); details: OD615, 24 h, at 10 µM, active compounds read high
Procedure, shortened: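 Test system: Saccharomyces cerevisiae strain carrying genetically modified DeaD replicative-lifespan system; buffer or medium: SC raffinose/galactose permissive medium; dosing: one dose 10 µM, DMSO 0.25% final; times: 24 h exposure, 30 °C; measured by: OD at 615 nm; read-out basis: growth inhibition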

[2] = S. cerevisiae growth inhibition in restrictive medium, OD615, pilot screen, restrictive growth control, yeast lifespan reduction project (AID 706;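 active means growth inhibition above a set limit, 3 SD over mean compound inhibition, in both replicates, cut at about 43% in these data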;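 further: modified DeaD lifespan yeast strain shifted to restrictive glucose medium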); details: OD615, 48 h, at 10 µM, active compounds read high
Procedure, shortened: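 material = engineered S. cerevisiae DeaD strain | buffer or medium = glucose-based CSMM-D restrictive medium | dosing = one concentration, 10 µM final, 0.25% DMSO | schedule = 4 h pre-growth plus 48 h compound exposure, 30 °C | detection = OD615 absorbance reading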

[3] = doxorubicin toxicity protection in MRP-1 cells – H69AR cells, CellTiter-Glo, duplicate, MRP-1 activator project, pilot screen (AID 807;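 active means viability increase at or above a cutoff of the median across tested compounds plus 3 SD, cut at about 8.5% in these data, passing the limit was not always enough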;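 further: compound pretreatment 18-22 h then 72 h combined with doxorubicin; 0% = doxorubicin alone and 100% = vehicle without doxorubicin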); details: H69AR viability with doxorubicin, CellTiter-Glo luminescence; at 10 µM; active compounds read high
[4] = viability of HCT116 without oncogenic beta-catenin – human colon tumor cells, pilot screen (AID 823); details: HCT116 beta-catenin knockout viability, CellTiter-Glo, 60 h; at 10 µM; active compounds read low;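 further: 0% = wells killed by 20 µM Hyamine and 100% = untreated DMSO cell wells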
[5] = viability of PTEN-null HCT116 cells – cell-based, HCT116 clonal line, CellTiter-Glo, pilot screen (AID 824;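 active means viability at or below 27.92% in each of two runs, the all-compound median minus 4 SD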;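 further: 0% = 20 µM Hyamine control and 100% = vehicle cell control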); details: HCT116 PTEN-deleted viability, 60 h, at 10 µM, active compounds read low
[6] = RAM pathway blockade in budding yeast – dse1pr::URA3 reporter, 5-FOA selection, pilot screen (AID 869;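 active means inhibition over a set limit, the all-compound mean plus 3 SD, in both replicate runs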;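 further: 0% = DMSO wells with no growth and 100% = 10 µM 1-NA-PP1 with full growth; RAM network block rescues cells from 5-FOA so hits raise OD615 growth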); details: S. cerevisiae dse1pr::URA3 5-FOA growth, OD615, 2 d; at 10 µM; active compounds read high; strain carries analog-sensitive mutant Cbk1 kinase
[7] = RAM signaling pathway blockade in yeast – S. cerevisiae, Pdr1DBD-CYC8 efflux-inhibited sensitized strain, primary screen (AID 1298;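 active means RAM network inhibition above 8.4% in each of two replicates, 3 SD over the compound average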;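 further: 0% = DMSO untreated cells without growth and 100% = 10 µM 1-NA-PP1 full growth; higher means more yeast growth rescued from 5-FOA killing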); details: S. cerevisiae cbk1-as DSE1-URA3 strain, 5-FOA growth OD615, 2 d; at 50 µM; active compounds read high

COC(=O)c1c(S(N)(=O)=O)c2ccccc2n1C
inactive: growth inhibition [1] -2.33% | growth inhibition [2] 2.71% | viability increase [3] -1.28% | viability [4] 100% | viability [5] 102% | inhibition [6] 1.06% | RAM network inhibition [7] 4.32%

O=C(CN1CCN(C2CCCCC2)CC1)c1ccc2cc[nH]c2c1
inactive: growth inhibition [1] 5.4% | growth inhibition [2] 2.7% | viability increase [3] -3.56% | viability [4] 94% | viability [5] 85.7% | inhibition [6] 1.9% | RAM network inhibition [7] -1.26%

O=C(c1ccccc1)c1ccc(N2CCCC2)cc1
inactive: growth inhibition [1] -1.86% | growth inhibition [2] 7.65% | viability increase [3] -2.59% | viability [4] 93% | viability [5] 96.4% | inhibition [6] 1.23% | RAM network inhibition [7] 1.03%

O=C(Nc1nnc(-c2ccc3c(c2)OCCO3)o1)c1ccc(Cc2ccccc2)cc1
inactive: growth inhibition [1] -7.6% | growth inhibition [2] 6.34% | viability increase [3] -4.05% | viability [4] 46.1% | viability [5] 40.9% | inhibition [6] 1.59% | RAM network inhibition [7] 4.3%

CCOC(=O)C1C(=O)CC(C)(O)C(C(=O)OCC)C1c1cccs1 (stereo not drawn)
inactive: growth inhibition [1] -3.39% | growth inhibition [2] -20.4% | viability increase [3] -2.92% | viability [4] 90% | viability [5] 89.2% | inhibition [6] 2.07% | RAM network inhibition [7] 4.69%

CC1(C)CC(=O)C=C(NCCN2CCN(C(=O)Nc3ccc(Cl)c(Cl)c3)CC2)C1
inactive: growth inhibition [1] 13.1% | growth inhibition [2] 8.88% | viability increase [3] -3.81% | viability [4] 94.8% | viability [5] 90.1% | inhibition [6] -0.235% | RAM network inhibition [7] 3.08%

CC(=O)NCCc1cc2ccc(C)c(C)c2[nH]c1=O
inactive: growth inhibition [1] -14.9% | growth inhibition [2] -18.7% | viability increase [3] -1.53% | viability [4] 103% | viability [5] 97% | inhibition [6] 1.05% | RAM network inhibition [7] 0.37%

CC1CCN(C(=O)C(Cc2ccccc2)NS(=O)(=O)c2ccc3c(c2)oc(=O)n3C)CC1 (stereo not drawn)
inactive: growth inhibition [1] -12.5% | growth inhibition [2] -17.6% | viability increase [3] -1.4% | viability [4] 104% | viability [5] 94.1% | inhibition [6] 1.85% | RAM network inhibition [7] 8.04%

COc1ccc(-c2cc(C(F)F)n3ncc(C(=O)NCCCN4CCCC4=O)c3n2)cc1
inactive: growth inhibition [1] -3.45% | growth inhibition [2] -7.12% | viability increase [3] -4.32% | viability [4] 78.5% | viability [5] 73.5% | inhibition [6] -0.515% | RAM network inhibition [7] 3.32%

CCOCCOC(=O)C1=C(C)N(C)C(=O)NC1c1ccccc1Cl (stereo not drawn)
inactive: growth inhibition [1] 1.35% | growth inhibition [2] -7.18% | viability increase [3] -1.78% | viability [4] 101% | viability [5] 99.8% | inhibition [6] 0.375% | RAM network inhibition [7] 0.57%

Cc1occc1-c1nnc2sc(-c3ccc(-c4ccc(Cl)cc4)o3)nn12
inactive: growth inhibition [1] 7.94% | growth inhibition [2] 21.2% | viability increase [3] 2.86% | viability [4] 106% | viability [5] 95.8% | inhibition [6] 3.19% | RAM network inhibition [7] 5.57%

CCC(=O)Nc1ccc(S(=O)(=O)N2CCc3ccccc3C2)cc1
inactive: growth inhibition [1] -7.58% | growth inhibition [2] -3.42% | viability increase [3] -3.43% | viability [4] 89.1% | viability [5] 90.1% | inhibition [6] 0.395% | RAM network inhibition [7] 10%

O=C(CCSc1ccccc1)Nc1nnc(-c2ccccc2)o1
inactive: growth inhibition [1] -0.38% | growth inhibition [2] 3.81% | viability increase [3] -3.73% | viability [4] 98.9% | viability [5] 103% | inhibition [6] 0.27% | RAM network inhibition [7] 2.5%

CCOC(=O)c1c(N=CN(C)C)c(C#N)n2c1CCC2
inactive: growth inhibition [1] -15.1% | growth inhibition [2] -6.7% | viability increase [3] -1.41% | viability [4] 101% | viability [5] 93.2% | inhibition [6] 1.11% | RAM network inhibition [7] 5.49%

Cc1ccc(C2/C(=C(/O)c3ccc(Br)cc3)C(=O)C(=O)N2Cc2ccco2)o1 (stereo not drawn)
inactive: growth inhibition [1] -16.2% | growth inhibition [2] 7.88% | viability increase [3] -6.07% | viability [4] 55% | viability [5] 65% | inhibition [6] 0.82% | RAM network inhibition [7] -1.74%

N#CC1=C2SCN(c3ccccc3)CN2C(=O)CC1c1c(Cl)cccc1Cl (stereo not drawn)
inactive: growth inhibition [1] -3.85% | growth inhibition [2] 18.9% | viability increase [3] -7.7% | viability [4] 84.3% | viability [5] 93% | inhibition [6] 1.14% | RAM network inhibition [7] 4.42%

CC1C(c2ccccc2)=[N+]([O-])C2(CCCC2)N1O (stereo not drawn)
inactive: growth inhibition [1] -2.46% | growth inhibition [2] -6.78% | viability increase [3] -3.01% | viability [4] 97% | viability [5] 96.6% | inhibition [6] 1.53% | RAM network inhibition [7] 1.41%

Cc1sc2nc3ccc(N4CCCC4)nn3c(=O)c2c1C
inactive: growth inhibition [1] -0.905% | growth inhibition [2] 18.9% | viability increase [3] -2.12% | viability [4] 70.1% | viability [5] 75% | inhibition [6] 0.845% | RAM network inhibition [7] 2.93%

CCc1nnc(SCc2ccc(OC)c(Br)c2)n1N
inactive: growth inhibition [1] 6.13% | growth inhibition [2] -2.06% | viability increase [3] -0.5% | viability [4] 104% | viability [5] 98.9% | inhibition [6] 0.21% | RAM network inhibition [7] 2.41%

Brc1ccccc1OCCCN1CCOCC1
inactive: growth inhibition [1] -11.7% | growth inhibition [2] -9.51% | viability increase [3] 1.1% | viability [4] 97.8% | viability [5] 98.2% | inhibition [6] 1.48% | RAM network inhibition [7] 4.22%

CCP(=O)(c1ccccc1)C(C)(C)O (stereo not drawn)
inactive: growth inhibition [1] 6.37% | growth inhibition [2] -8.84% | viability increase [3] -2.44% | viability [4] 104% | viability [5] 93.9% | inhibition [6] 1.48% | RAM network inhibition [7] -0.68%

CCCC(=O)N1CCN(c2ccc(C(=O)c3ccc(OC)c(Br)c3)cc2F)CC1
inactive: growth inhibition [1] -14.6% | growth inhibition [2] -18.4% | viability increase [3] -1.74% | viability [4] 96.8% | viability [5] 93.7% | inhibition [6] 1.3% | RAM network inhibition [7] 4.76%

COc1cc(S(=O)(=O)NCc2ccc3c(c2)OCO3)ccc1Cl
inactive: growth inhibition [1] -10.5% | growth inhibition [2] -15.1% | viability increase [3] -2.38% | viability [4] 97.3% | viability [5] 95.5% | inhibition [6] 1.69% | RAM network inhibition [7] 0.82%

c1nnc2c3c4c(sc3ncn12)CCC4
inactive: growth inhibition [1] -1.74% | growth inhibition [2] 15.2% | viability increase [3] -3.97% | viability [4] 96.6% | viability [5] 107% | inhibition [6] 1.25% | RAM network inhibition [7] 6.33%

Source: PubChem BioAssay
